Measured values collected from several papers.
Protocols differ between the studies behind these lines.
Read-out: cell growth or viability

For CC(=N)S, the IC50 was 332 µM (NIH3T3; 96 h; 3D culture).
CC[C@H](C)[C@H](NC(=O)[C@H](CCCCN)NC(=O)[C@H](CCCNC(=N)N)NC(=O)[C@H](Cc1ccccc1)NC(=O)[C@H](CCCNC(=N)N)NC(=O)[C@H](CCCNC(=N)N)NC(=O)[C@H](CCCNC(=N)N)NC(=O)[C@H](Cc1ccccc1)NC(=O)[C@H](CCCCN)NC(=O)[C@H](CCCNC(=N)N)NC(=O)[C@H](CC(C)C)NC(=O)[C@@H](N)CCCNC(=N)N)C(=O)NCC(N)=O has an IC50 of > 500 µM (A549; MTT; 24 h).
COc1cc(C(=O)c2nc(-c3ccc4[nH]ccc4c3)c[nH]2)cc(OC)c1OC has an IC50 of 0.0277 µM (PC-3; MTS; 72 h).
For O=[N+]([O-])c1ccc(NCCCCCCN=C=S)c2nonc12, the IC50 was 1 µM (PC-3; MTT; 24 h).
CC(C)[C@H](NC(=O)[C@H](CCCCN)NC(=O)[C@H](Cc1c[nH]c2ccccc12)NC(=O)[C@H](Cc1c[nH]c2ccccc12)NC(=O)[C@H](CCCNC(=N)N)NC(=O)[C@H](Cc1c[nH]c2ccccc12)NC(=O)[C@H](Cc1c[nH]cn1)NC(=O)[C@@H](N)CCCNC(=N)N)C(=O)N[C@@H](Cc1c[nH]cn1)C(=O)N[C@@H](Cc1c[nH]c2ccccc12)C(=O)N[C@@H](CCCNC(=N)N)C(=O)N[C@@H](CCC(=O)O)C(=O)N[C@@H](Cc1c[nH]c2ccccc12)C(N)=O gave an IC50 of > 500 µM (A549; MTT; 24 h).
The IC50 of N.N.[Cl][Pt][Cl] is reported as 1.18 µM (WSU-NHL; ATP luminescence; 72 h).
COc1cc(C(=O)c2nc(-c3c[nH]c4ccccc34)c[nH]2)cc(OC)c1OC gave an IC50 of 0.0711 µM (PC-3; MTS; 72 h).
With CC[C@H](C)[C@H](NC(=O)CN)C(=O)NCC(=O)N[C@@H](C)C(=O)N[C@H](C(=O)N[C@@H](CC(C)C)C(=O)N[C@@H](CCCCN)C(=O)N[C@H](C(=O)N[C@@H](CC(C)C)C(=O)N[C@H](C(=O)N[C@H](C(=O)NCC(=O)N[C@@H](CC(C)C)C(=O)N1CCC[C@H]1C(=O)N[C@@H](C)C(=O)N[C@@H](CC(C)C)C(=O)N[C@H](C(=O)N[C@@H](CO)C(=O)N[C@@H](Cc1c[nH]c2ccccc12)C(=O)N[C@H](C(=O)N[C@@H](CCCCN)C(=O)N[C@@H](CCCNC(=N)N)C(=O)N[C@@H](CCCCN)C(=O)N[C@@H](CCCNC(=N)N)C(=O)N[C@@H](CCC(N)=O)C(=O)N[C@@H](CCC(N)=O)C(N)=O)[C@@H](C)CC)[C@@H](C)CC)[C@@H](C)O)[C@@H](C)O)C(C)C)C(C)C the IC50 was 8.58 µM (IPEC-J2; MTT; 24 h).
CC(C)C[C@H](NC(=O)[C@H](CCCCN)NC(=O)[C@H](Cc1c[nH]c2ccccc12)NC(=O)[C@H](Cc1c[nH]c2ccccc12)NC(=O)[C@H](CCCNC(=N)N)NC(=O)[C@H](Cc1c[nH]c2ccccc12)NC(=O)[C@H](Cc1c[nH]cn1)NC(=O)[C@@H](N)CCCNC(=N)N)C(=O)N[C@@H](Cc1c[nH]cn1)C(=O)N[C@@H](Cc1c[nH]c2ccccc12)C(=O)N[C@@H](CCCNC(=N)N)C(=O)N[C@@H](CCC(=O)O)C(=O)N[C@@H](Cc1c[nH]c2ccccc12)C(N)=O has an IC50 of 71 µM (A549; MTT; 24 h).
S=P1(c2ccccc2)CCCCC1 has an IC50 of > 100 µM (PC-3; MTT; 72 h).
CC(C)C[C@H](NC(=O)[C@H](CCCCN)NC(=O)[C@H](Cc1c[nH]c2ccccc12)NC(=O)[C@H](CCCNC(=N)N)NC(=O)[C@H](CCCCN)NC(=O)[C@H](CC(C)C)NC(=O)[C@H](Cc1ccccc1)NC(=O)[C@H](CCCCN)NC(=O)[C@H](CCCCN)NC(=O)[C@H](CC(C)C)NC(=O)[C@H](CC(C)C)NC(=O)[C@H](CCCCN)NC(=O)[C@@H](N)CO)C(N)=O gave an IC50 of 26 µM (A549; MTT; 24 h).
The IC50 of C#CC[C@@H]1NC(=O)[C@@H](CCCNC(=N)N)NC(=O)[C@H]([C@@H](C)O)NC(=O)[C@@H](CCCN)NC(=O)[C@H](Cc2ccccc2)NC(=O)[C@@H](Cc2ccccc2)NC1=O is reported as > 100 µM (A549; ATP luminescence).
COc1cc(C(=O)c2nc(-c3cccc4[nH]ccc34)cn2C)cc(OC)c1OC has an IC50 of 0.17 µM (PC-3; MTS; 72 h).
N.N.[Cl][Pt][Cl] has an IC50 of 6.78 µM (NIH3T3; 96 h).
COc1cc(C(=O)c2nc(-c3cccc4occc34)c[nH]2)cc(OC)c1OC gave an IC50 of 0.0614 µM (PC-3; MTS; 72 h).
For CC[C@H](C)[C@H](NC(=O)[C@H](CCCNC(=N)N)NC(=O)CNC(=O)[C@H](CCCCN)NC(=O)[C@H](CCCNC(=N)N)NC(=O)[C@H](CCCNC(=N)N)NC(=O)[C@H](CC(C)C)NC(=O)[C@H](CCC(N)=O)NC(=O)CNC(=O)[C@H](CCCCN)NC(=O)[C@@H](N)CCSC)C(=O)N[C@@H](CCCNC(=N)N)C(N)=O, the IC50 was > 500 µM (A549; MTT; 24 h).
